From ChEMBL document CHEMBL1150362, “Synthesis and in vitro evaluation of a library of modified endomorphin 1 peptides” (Bioorg Med Chem, 2008)
pIC50, pKi: −log10 of the molar value. *1 amine or outer side, *2 acyl side, *3 side chain or, on linkers, in order; H or OH if unused. Where a SMILES comes first, the peptide text is derived from it. [ ]: non-standard residue; d: D form. The star is where a group is joined. ξ: configuration not given here. NH(β-D-Glc) = OC[C@H]1O[C@@H](N*)[C@H](O)[C@@H](O)[C@@H]1O; X1 = NC(=O)[C@H]1O[C@@H](N*)[C@H](O)[C@@H](O)[C@@H]1O; ξGly(nC16H33) = CCCCCCCCCCCCCCCCC(N)C(=O)O; Dmt = Cc1cc(O)cc(C)c1C[C@H](N)C(=O)O; ξGly(decyl) = CCCCCCCCCCC(N)C(=O)O; Suc = O=C(CCC(=O)[*:2])[*:1]; ξAoc(2) = CCCCCCC(N)C(=O)O

What was measured:
[1] = test system: Caco-2; assay: (§1) Metabolic stability assessed as half life in human Caco-2 cell homogenate; assay type: ADME, Colon; details: Caco-2
[2] = test system: Caco-2; assay: (§2) Apparent permeability from apical to basolateral side of the human Caco-2 membrane; assay type: ADME, cell-based
[3] = molecular target: Delta-type opioid receptor (Rattus norvegicus, UniProt P33533); assay: Displacement of […] from delta opioid receptor in rat brain membrane; assay type: cell membranes
Chain of Delta-type opioid receptor (P33533 whole entry): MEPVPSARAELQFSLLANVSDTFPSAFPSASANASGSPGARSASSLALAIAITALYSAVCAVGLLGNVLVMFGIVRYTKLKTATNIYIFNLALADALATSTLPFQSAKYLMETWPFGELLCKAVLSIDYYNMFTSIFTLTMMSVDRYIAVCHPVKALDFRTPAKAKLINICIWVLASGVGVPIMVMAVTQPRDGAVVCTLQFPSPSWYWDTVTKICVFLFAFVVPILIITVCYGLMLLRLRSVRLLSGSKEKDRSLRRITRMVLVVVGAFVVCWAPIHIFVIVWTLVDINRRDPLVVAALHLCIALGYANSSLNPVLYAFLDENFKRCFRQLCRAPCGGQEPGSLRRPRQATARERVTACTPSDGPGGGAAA

[4] = as §1; assay type: ADME, Colon; details: Caco-2 cell homogenate
[5] = as §2; assay type: ADME, cell-based
[6] = molecular target: T1, Mu-type opioid receptor (Homo sapiens, UniProt P35372); assay: Displacement of [3H]DAMGO from mu opioid receptor in human SHSY5Y cells; assay type: cell-based, SH-SY5Y
T1 sequence (P35372 whole entry): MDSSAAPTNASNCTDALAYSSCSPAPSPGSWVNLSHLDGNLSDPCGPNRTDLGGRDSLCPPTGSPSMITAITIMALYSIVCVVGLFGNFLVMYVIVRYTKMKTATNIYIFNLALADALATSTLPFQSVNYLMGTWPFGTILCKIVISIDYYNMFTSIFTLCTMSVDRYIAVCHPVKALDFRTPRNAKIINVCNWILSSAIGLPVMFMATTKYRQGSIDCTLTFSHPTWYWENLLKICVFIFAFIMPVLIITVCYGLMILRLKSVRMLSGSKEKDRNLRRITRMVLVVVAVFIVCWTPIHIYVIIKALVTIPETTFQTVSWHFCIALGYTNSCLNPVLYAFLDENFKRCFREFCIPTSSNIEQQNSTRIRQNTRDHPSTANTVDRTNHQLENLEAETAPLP
In short: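 Intact SH-SY5Y cells in 24-well plates were pre-incubated in binding buffer (50 mM Tris pH 7.4, 2% BSA). Incubated with 100 pM [3H]DAMGO plus unlabelled competitor (7 concentrations, 10 pM-1 μM) for 60 min at 37°C. Nonspecific binding defined with 1 μM DAMGO. Cells washed, dissolved in 1 M NaOH and counted by scintillation. Triplicates on at least three plates; Ki from one-site competition fits.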

[7] = molecular target: Mu-type opioid receptor (Rattus norvegicus, UniProt P33535); assay: Displacement of [3H]DAMGO from mu opioid receptor in rat brain membrane; assay type: cell membranes
Chain of Mu-type opioid receptor (Rattus norvegicus, UniProt P33535) (P33535 whole entry): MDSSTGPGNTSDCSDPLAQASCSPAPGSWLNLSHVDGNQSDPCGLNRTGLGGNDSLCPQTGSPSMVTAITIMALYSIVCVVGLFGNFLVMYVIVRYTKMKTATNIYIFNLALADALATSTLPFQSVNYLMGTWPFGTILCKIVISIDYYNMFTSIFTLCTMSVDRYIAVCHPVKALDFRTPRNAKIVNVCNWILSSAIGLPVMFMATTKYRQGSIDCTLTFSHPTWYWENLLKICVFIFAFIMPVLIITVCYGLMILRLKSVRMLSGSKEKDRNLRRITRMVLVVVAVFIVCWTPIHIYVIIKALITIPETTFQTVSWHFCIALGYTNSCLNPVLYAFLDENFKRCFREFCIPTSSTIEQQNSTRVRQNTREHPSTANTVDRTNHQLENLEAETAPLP

[8] = species on record: Rattus norvegicus; assay: Selectivity for rat mu opioid receptor over rat delta opioid receptor
In short: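 Ratio Kiδ/Kiμ, with both Ki values from competitive displacement binding on prepared rat brain P2 synaptosome membranes. The μ site was labelled with [3H]DAMGO. Ki values are given as mean ± SE, n = 3-4.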

[9] = molecular target: T1, Mu-type opioid receptor; assay: Agonist activity at mu opioid receptor in human SHSY5Y cells assessed as inhibition of forskolin-stimulated cAMP production at 100 nM; assay type: functional, cell-based; set-up: scale not given: the % may be the effect or the level left; details: SH-SY5Y
In short: (§3)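 SH-SY5Y cells (endogenous mu and delta opioid receptors, passages 10-20) grown in 96-well plates to 80% confluence. Peptides applied in DMEM with 30 μM forskolin for 30 min at 37°C. Lysed cells read by cAMP enzyme immunoassay (TMB, 450 nm) against a 0-3.2 pmol standard curve, expressed relative to the maximal forskolin response. Three experiments in triplicate; IC50 from concentration-response curves.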

[10] = molecular target: T1, Mu-type opioid receptor; assay: Agonist activity at mu opioid receptor in human SHSY5Y cells assessed as inhibition of forskolin-stimulated cAMP production; assay type: functional, cell-based, SH-SY5Y; in short: as §3

SMILES	half-life [4]	Papp A→B [5]	pKi [6]	Activity [9]	other results
Cc1cc(O)cc(C)c1C[C@H](N)C(=O)N1CCC[C@H]1C(=O)N[C@@H](Cc1c[nH]c2ccccc12)C(=O)N[C@@H](Cc1ccccc1)C(N)=O (stereo in doubt)					t1/2 [1]: 5 min; Papp [2]: 0.196 ×10⁻⁷ cm/s
CCCCCCC(N)C(=O)N[C@@H](Cc1ccc(O)cc1)C(=O)N1CCC[C@H]1C(=O)N[C@@H](Cc1c[nH]c2ccccc12)C(=O)N[C@@H](Cc1ccccc1)C(N)=O (stereo partly drawn)	23.2 min	35.4 nm/s	8.67	65.4%	pKi [3]: 5.75; pKi [7]: 8.54; Ratio Ki [8]: 614; pIC50 [10]: 7.58
CCCCCCC(N)C(=O)N[C@@H](Cc1c(C)cc(O)cc1C)C(=O)N1CCC[C@H]1C(=O)N[C@@H](Cc1c[nH]c2ccccc12)C(=O)N[C@@H](Cc1ccccc1)C(N)=O (stereo partly drawn) (H-[ξAoc(2)][Dmt]PWF-NH2)			10.09	84.3%	pIC50 [10]: 9.49
CCCCCCCCCCC(NC(=O)[C@H](Cc1ccccc1)NC(=O)[C@H](Cc1c[nH]c2ccccc12)NC(=O)[C@@H]1CCCN1C(=O)[C@@H](N)Cc1ccc(O)cc1)C(N)=O (stereo partly drawn) (H-YPWF[ξGly(decyl)]-NH2)		4.16 nm/s			
CCCCCCCCCCCCCCCCC(N)C(=O)N[C@@H](Cc1ccc(O)cc1)C(=O)N1CCC[C@H]1C(=O)N[C@@H](Cc1c[nH]c2ccccc12)C(=O)N[C@@H](Cc1ccccc1)C(N)=O (stereo partly drawn) (H-[ξGly(nC16H33)]YPWF-NH2)				48.4%	
NC(=O)[C@H]1O[C@@H](NC(=O)[C@H](Cc2ccccc2)NC(=O)[C@H](Cc2c[nH]c3ccccc23)NC(=O)[C@@H]2CCCN2C(=O)[C@@H](N)Cc2ccc(O)cc2)[C@H](O)[C@@H](O)[C@@H]1O	4.3 min		6.82	31.5%	
CCCCCCC(NC(=O)[C@H](Cc1ccccc1)NC(=O)[C@H](Cc1c[nH]c2ccccc12)NC(=O)[C@@H]1CCCN1C(=O)[C@H](Cc1ccc(O)cc1)NC(=O)CCC(=O)N[C@@H]1O[C@H](CO)[C@@H](O)[C@H](O)[C@H]1O)C(N)=O (stereo partly drawn) ({NH(β-D-Glc)-Suc}-YPWF[ξAoc(2)]-NH2)	33 min	11.4 nm/s	6.58		
Cc1cc(O)cc(C)c1C[C@H](N)C(=O)N1CCC[C@H]1C(=O)N[C@@H](Cc1c[nH]c2ccccc12)C(=O)N[C@@H](Cc1ccccc1)C(N)=O (stereo in doubt; 13) [listing 1 of 2 here]					Ratio Ki [8]: 75
NC(=O)[C@H](Cc1ccccc1)NC(=O)[C@H](Cc1c[nH]c2ccccc12)NC(=O)[C@@H]1CCCN1C(=O)[C@@H](N)Cc1ccc(O)cc1 [ENDOMORPHIN-1]		4.47 nm/s			
NC(=O)[C@H](Cc1ccccc1)NC(=O)[C@H](Cc1c[nH]c2ccccc12)NC(=O)[C@@H]1CCCN1C(=O)[C@H](Cc1ccc(O)cc1)NC(=O)CCC(=O)N[C@@H]1O[C@H](CO)[C@@H](O)[C@H](O)[C@H]1O	38 min	5.45 nm/s	6.94		pKi [3]: 5.20; pKi [7]: 6.94; Ratio Ki [8]: 55
CCCCCCCCCCC(N)C(=O)N[C@@H](Cc1ccc(O)cc1)C(=O)N1CCC[C@H]1C(=O)N[C@@H](Cc1c[nH]c2ccccc12)C(=O)N[C@@H](Cc1ccccc1)C(N)=O (stereo partly drawn) (H-[ξGly(decyl)]YPWF-NH2)		12.4 nm/s	7.81	55.4%	pKi [3]: 6.08; pKi [7]: 7.83; Ratio Ki [8]: 56
CCCCCCC(NC(=O)[C@H](Cc1ccccc1)NC(=O)[C@H](Cc1c[nH]c2ccccc12)NC(=O)[C@@H]1CCCN1C(=O)[C@@H](N)Cc1ccc(O)cc1)C(N)=O (stereo partly drawn) (H-YPWF[ξAoc(2)]-NH2)	3.5 min	8.23 nm/s	6.92	15.9%	
CCCCCC[C@H](N)C(=O)N[C@@H](Cc1ccc(O)cc1)C(=O)N1CCC[C@H]1C(=O)N[C@@H](Cc1c[nH]c2ccccc12)C(=O)N[C@@H](Cc1ccccc1)C(N)=O	23.8 min		8.52		
CCCCCC[C@@H](N)C(=O)N[C@@H](Cc1ccc(O)cc1)C(=O)N1CCC[C@H]1C(=O)N[C@@H](Cc1c[nH]c2ccccc12)C(=O)N[C@@H](Cc1ccccc1)C(N)=O	23.8 min		8.53		
Cc1cc(O)cc(C)c1C[C@H](N)C(=O)N1CCC[C@H]1C(=O)N[C@@H](Cc1c[nH]c2ccccc12)C(=O)N[C@@H](Cc1ccccc1)C(N)=O (stereo in doubt; 13) [listing 2 of 2 here]			10.23		pKi [3]: 8.30; t1/2 [1]: 13.5 min; Papp [2]: 5.04 ×10⁻⁷ cm/s; pKi [7]: 10.17; pIC50 [10]: 9.37
CCCCCCC(N)C(=O)N[C@@H](Cc1ccc(O)cc1)C(=O)N1CCC[C@H]1C(=O)N[C@@H](Cc1c[nH]c2ccccc12)C(=O)N[C@@H](Cc1ccccc1)C(=O)N[C@@H]1O[C@H](C(N)=O)[C@@H](O)[C@H](O)[C@H]1O (stereo partly drawn) (H-[ξAoc(2)]YPWF-X1)	75 min	16.2 nm/s	6.83	36.2%	
